Assays:
[1] = Oral bioavailability in Crl:CD(SD) rat at 1 mg/kg measured up to 24 hrs by LC-MS/MS analysis; assay type: ADME, organism-based; conditions: in vivo
Procedure, shortened: (§1)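 Male Crl:CD(SD) rats, 8 weeks old, food deprived (n=4); iv 0.3 mg/kg or po 1 mg/kg in DMF/propylene glycol/water for injection (1/1/8) containing 1 M NaOH (2 equivalents). Plasma sampled to 24 h, assayed by validated LC-MS/MS. Parameters from each animal by noncompartmental analysis, reported as means.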

[2] = AUCinfinity in Crl:CD(SD) rat at 0.3 mg/kg, iv measured up to 24 hrs by LC-MS/MS analysis; assay type: ADME, organism-based; parameters: dose 0.3 mg/kg, route intravenous, time infinity; conditions: in vivo; procedure, shortened: as §1
[3] = target: T1, Muscarinic acetylcholine receptor M5 (Homo sapiens) (UniProt P08912); test: (§2) Positive allosteric modulation of recombinant human muscarinic acetylcholine receptor M5 expressed in CHOK1 cells assessed as increase in carbachol-induced intracellular calcium flux at 10 uM preincubated for 5 mins followed by carbachol addition by Fluo4-AM dye based FLIPR assay relative to carbachol; assay type: functional, cell-based; conditions: CHO-K1
T1 sequence (whole entry): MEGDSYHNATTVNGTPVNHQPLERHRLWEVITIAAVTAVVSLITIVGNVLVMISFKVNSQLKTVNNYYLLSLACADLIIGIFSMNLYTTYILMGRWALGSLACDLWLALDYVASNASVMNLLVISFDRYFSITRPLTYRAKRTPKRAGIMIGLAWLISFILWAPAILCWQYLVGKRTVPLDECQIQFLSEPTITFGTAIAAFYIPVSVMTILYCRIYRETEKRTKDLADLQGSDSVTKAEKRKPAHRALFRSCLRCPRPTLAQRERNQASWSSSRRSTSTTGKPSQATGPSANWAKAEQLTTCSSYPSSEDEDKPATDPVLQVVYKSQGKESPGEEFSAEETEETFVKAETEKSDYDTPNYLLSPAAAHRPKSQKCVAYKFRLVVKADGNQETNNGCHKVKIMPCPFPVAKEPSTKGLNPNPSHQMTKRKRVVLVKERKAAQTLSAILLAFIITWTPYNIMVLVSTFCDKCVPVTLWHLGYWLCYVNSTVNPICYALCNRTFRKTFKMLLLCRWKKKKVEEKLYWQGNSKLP
Procedure, shortened: (§3)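 CHO-K1 cells stably expressing human or rat M1–M5; M2 and M4 lines also co-express human Gα16. Cells loaded with 3.1 μM Fluo-4 AM in HBSS/20 mM HEPES pH 7.5/BSA/2.5 mM probenecid for ~2 h at room temperature. Test substance at 10 μM final, then carbachol (0.0024 nM–100 μM) ~5 min later; Ca2+ read by FLIPR Tetra. Fold shift = carbachol EC50 without / with test substance, from logistic fits.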

[4] = target: T2, Muscarinic acetylcholine receptor M1 (Rattus norvegicus) (UniProt P08482); test: Positive allosteric modulation of recombinant rat muscarinic acetylcholine receptor M1 expressed in CHOK1 cells assessed as increase in carbachol-induced intracellular calcium flux at 10 uM preincubated for 5 mins followed by carbachol addition by Fluo4-AM dye based FLIPR assay relative to carbachol; assay type: functional, cell-based; conditions: CHO-K1; procedure, shortened: as §3
T2 sequence (whole entry): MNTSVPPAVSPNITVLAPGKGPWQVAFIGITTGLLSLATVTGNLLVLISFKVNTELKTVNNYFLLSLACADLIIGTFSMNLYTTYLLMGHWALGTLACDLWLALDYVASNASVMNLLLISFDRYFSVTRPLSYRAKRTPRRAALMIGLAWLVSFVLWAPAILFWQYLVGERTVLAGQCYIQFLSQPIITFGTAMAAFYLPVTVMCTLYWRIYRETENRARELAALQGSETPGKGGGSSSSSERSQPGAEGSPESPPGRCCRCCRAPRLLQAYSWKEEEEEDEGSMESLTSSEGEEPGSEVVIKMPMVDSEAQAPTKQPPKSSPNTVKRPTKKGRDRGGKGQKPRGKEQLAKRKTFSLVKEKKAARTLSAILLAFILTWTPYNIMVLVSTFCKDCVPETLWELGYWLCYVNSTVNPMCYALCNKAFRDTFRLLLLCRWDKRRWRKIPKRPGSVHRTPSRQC

[5] = target: T3, Muscarinic acetylcholine receptor M5 (Rattus norvegicus) (UniProt P08911); test: Positive allosteric modulation of recombinant rat muscarinic acetylcholine receptor M5 expressed in CHOK1 cells assessed as increase in carbachol-induced intracellular calcium flux at 10 uM preincubated for 5 mins followed by carbachol addition by Fluo4-AM dye based FLIPR assay relative to carbachol; assay type: functional, cell-based; conditions: CHO-K1; procedure, shortened: as §3
T3 sequence (whole entry): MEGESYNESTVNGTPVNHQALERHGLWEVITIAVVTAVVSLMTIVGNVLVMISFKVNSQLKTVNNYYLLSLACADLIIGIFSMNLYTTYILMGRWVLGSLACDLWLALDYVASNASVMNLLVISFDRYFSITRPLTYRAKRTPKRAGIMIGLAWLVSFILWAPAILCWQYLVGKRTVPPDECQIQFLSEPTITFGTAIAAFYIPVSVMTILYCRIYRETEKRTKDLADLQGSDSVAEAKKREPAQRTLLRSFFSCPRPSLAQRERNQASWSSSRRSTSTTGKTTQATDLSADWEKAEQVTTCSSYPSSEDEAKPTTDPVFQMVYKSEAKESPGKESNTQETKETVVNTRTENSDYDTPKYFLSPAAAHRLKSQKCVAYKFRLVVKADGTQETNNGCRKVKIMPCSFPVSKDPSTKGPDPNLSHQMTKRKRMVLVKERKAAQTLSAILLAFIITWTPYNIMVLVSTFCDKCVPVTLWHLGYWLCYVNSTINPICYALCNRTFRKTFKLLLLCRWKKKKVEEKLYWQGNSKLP

[6] = target: Muscarinic acetylcholine receptor M3 (Rattus norvegicus) (UniProt P08483); test: Positive allosteric modulation of muscarinic acetylcholine receptor M3 in Sprague-Dawley rat urinary bladder assessed as increase in 8 Hz electrical field stimulation-induced bladder contraction by measuring tension of isolated bladder contraction at 10 uM (reference value: 2.21 +/- 0.26 g)
Procedure, shortened: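 Female Sprague-Dawley rats, 9–10 weeks old. Longitudinal bladder strips (~10×2 mm) in Krebs at 37°C, gassed with 95% O2/5% CO2. EFS at 8 Hz, 10 s trains, 0.3 ms pulses, voltage set to give about half-maximal response. Drug added cumulatively at 1, 3 and 10 μM, 10 stimulations per concentration. Contraction = peak minus basal tone, averaged over the last 3 contractions and compared with pre-drug value (n=7).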

[7] = target: Muscarinic acetylcholine receptor M3 (Homo sapiens) (UniProt P20309); test: as §2, with “M3” for “M5”; assay type: functional, cell-based; conditions: CHO-K1; procedure, shortened: as §3
[8] = Half life in Crl:CD(SD) rat at 0.3 mg/kg, iv measured up to 24 hrs by LC-MS/MS analysis; assay type: ADME, organism-based; conditions: in vivo; procedure, shortened: as §1
[9] = target: Muscarinic acetylcholine receptor M3 (Rattus norvegicus) (UniProt P08483); test: Positive allosteric modulation of recombinant rat muscarinic acetylcholine receptor M3 expressed in CHOK1 cells assessed as increase in carbachol-induced intracellular calcium flux at 10 uM preincubated for 5 mins followed by carbachol addition by Fluo4-AM dye based FLIPR assay relative to carbachol; assay type: functional, cell-based; conditions: CHO-K1; procedure, shortened: as §3

Muscarinic acetylcholine receptor M3 (Rattus norvegicus), sequence (P08483 whole entry, looked up): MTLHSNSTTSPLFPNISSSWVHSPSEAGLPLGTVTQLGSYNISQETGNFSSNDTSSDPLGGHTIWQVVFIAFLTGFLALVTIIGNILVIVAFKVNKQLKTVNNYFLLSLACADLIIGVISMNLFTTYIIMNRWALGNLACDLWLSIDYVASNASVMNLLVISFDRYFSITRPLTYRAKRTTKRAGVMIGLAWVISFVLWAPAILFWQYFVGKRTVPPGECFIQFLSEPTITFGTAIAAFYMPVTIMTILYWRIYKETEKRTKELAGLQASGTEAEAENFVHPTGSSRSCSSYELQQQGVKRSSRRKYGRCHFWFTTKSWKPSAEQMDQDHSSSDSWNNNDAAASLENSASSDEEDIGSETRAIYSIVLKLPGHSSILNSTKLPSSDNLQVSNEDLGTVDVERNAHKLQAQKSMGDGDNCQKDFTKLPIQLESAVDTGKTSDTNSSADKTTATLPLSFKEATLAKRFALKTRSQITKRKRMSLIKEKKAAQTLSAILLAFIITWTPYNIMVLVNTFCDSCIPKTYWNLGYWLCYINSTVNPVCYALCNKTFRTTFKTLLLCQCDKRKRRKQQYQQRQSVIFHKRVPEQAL
Muscarinic acetylcholine receptor M3 (Homo sapiens), sequence (P20309 whole entry, looked up): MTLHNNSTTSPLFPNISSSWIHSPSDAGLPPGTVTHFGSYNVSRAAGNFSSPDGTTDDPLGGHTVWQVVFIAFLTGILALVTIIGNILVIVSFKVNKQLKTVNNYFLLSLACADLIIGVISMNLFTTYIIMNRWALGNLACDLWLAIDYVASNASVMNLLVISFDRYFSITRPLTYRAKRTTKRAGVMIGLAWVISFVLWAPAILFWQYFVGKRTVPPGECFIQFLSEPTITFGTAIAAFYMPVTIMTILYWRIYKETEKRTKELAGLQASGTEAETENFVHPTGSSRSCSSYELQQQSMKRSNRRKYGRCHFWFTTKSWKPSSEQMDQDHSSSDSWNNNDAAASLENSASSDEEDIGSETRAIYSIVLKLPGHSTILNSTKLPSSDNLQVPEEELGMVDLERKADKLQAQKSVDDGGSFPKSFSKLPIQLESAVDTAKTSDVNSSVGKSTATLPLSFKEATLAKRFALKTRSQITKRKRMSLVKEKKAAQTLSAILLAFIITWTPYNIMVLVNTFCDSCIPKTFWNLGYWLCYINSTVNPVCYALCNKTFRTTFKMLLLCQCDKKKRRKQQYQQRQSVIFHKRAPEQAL

## CC[C@@H]1CCCN1Cc1sc(NC(=O)c2cnc(N3CCC(C(=O)O)CC3)cn2)nc1-c1ccc(OC)c(C(F)(F)F)c1.Cl.Cl
[1]
  bioavailability: 19%
[2]
  AUC(0-inf): 0.33 µg·h/mL
[3]
  fold change (FC): 94
[4]
  fold change (FC): 2.1
[5]
  fold change (FC): 110
[6]
  Activity: 3.49 g
[7]
  fold change (FC): 269
[8]
  half-life: 2.43 h
[9]
  fold change (FC): 158

Source: ChEMBL document CHEMBL4622869, “Discovery and structure-activity relationships study of positive allosteric modulators of the M3 muscarinic acetylcholine receptor” (Bioorg Med Chem, 2020)
